Experimental data from ChEMBL document CHEMBL4229333, “Effects of rigidity on the selectivity of protein kinase inhibitors” (Eur J Med Chem, 2018).

Columns and labels:
[1] = molecular target: Dual specificity tyrosine-phosphorylation-regulated kinase 1A (Homo sapiens) (UniProt Q13627); assay: Inhibition of DYRK1A (unknown origin) at 1 uM by mobility shift microfluidics platform based assay relative to control
[2] = molecular target: Serine/threonine-protein kinase Nek1 (Homo sapiens) (UniProt Q96PY6); assay: Inhibition of NEK1 (unknown origin) at 1 uM by mobility shift microfluidics platform based assay relative to control
[3] = molecular target: Inhibitor of nuclear factor kappa-B kinase subunit alpha (Homo sapiens) (UniProt O15111); assay: Inhibition of IKK-alpha (unknown origin) at 1 uM by mobility shift microfluidics platform based assay relative to control
[4] = molecular target: Homeodomain-interacting protein kinase 3 (Homo sapiens) (UniProt Q9H422); assay: Inhibition of HIPK3 (unknown origin) at 1 uM by mobility shift microfluidics platform based assay relative to control
[5] = molecular target: Dual specificity protein kinase CLK1 (Homo sapiens) (UniProt P49759); assay: Inhibition of CLK1 (unknown origin) at 1 uM by mobility shift microfluidics platform based assay relative to control
[6] = molecular target: Tyrosine-protein kinase Yes (Homo sapiens) (UniProt P07947); assay: Inhibition of YES (unknown origin) at 1 uM by mobility shift microfluidics platform based assay relative to control
[7] = molecular target: Protein-tyrosine kinase 2-beta (Homo sapiens) (UniProt Q14289); assay: Inhibition of PYK2 (unknown origin) at 1 uM by mobility shift microfluidics platform based assay relative to control
[8] = molecular target: Phosphorylase b kinase gamma catalytic chain, liver/testis isoform (Homo sapiens) (UniProt P15735); assay: Inhibition of PHK-gamma2 (unknown origin) at 1 uM by mobility shift microfluidics platform based assay relative to control
[9] = molecular target: Death-associated protein kinase 3 (Homo sapiens) (UniProt O43293); assay: Inhibition of DAPK3 (unknown origin) at 1 uM by mobility shift microfluidics platform based assay relative to control
[10] = molecular target: Cyclin-dependent kinase 5/CDK5 activator 1 (Homo sapiens) (UniProt Q00535+Q15078); assay: Inhibition of CDK5-p25 (unknown origin) at 1 uM by mobility shift microfluidics platform based assay relative to control; format: protein-complex assay
[11] = molecular target: Angiopoietin-1 receptor (Homo sapiens) (UniProt Q02763); assay: Inhibition of TIE2 (unknown origin) at 1 uM by mobility shift microfluidics platform based assay relative to control
[12] = molecular target: Calcium/calmodulin-dependent protein kinase type II subunit beta (Homo sapiens) (UniProt Q13554); assay: Inhibition of CAMK2B (unknown origin) at 1 uM by mobility shift microfluidics platform based assay relative to control
[13] = molecular target: Dual specificity tyrosine-phosphorylation-regulated kinase 3 (Homo sapiens) (UniProt O43781); assay: Inhibition of DYRK3 (unknown origin) at 1 uM by mobility shift microfluidics platform based assay relative to control
[14] = molecular target: Ephrin type-B receptor 4 (Homo sapiens) (UniProt P54760); assay: Inhibition of EPH-B4 (unknown origin) at 1 uM by mobility shift microfluidics platform based assay relative to control
[15] = molecular target: Tyrosine-protein kinase Mer (Homo sapiens) (UniProt Q12866); assay: Inhibition of MER (unknown origin) at 1 uM by mobility shift microfluidics platform based assay relative to control
[16] = molecular target: Serine/threonine-protein kinase TAO2 (Homo sapiens) (UniProt Q9UL54); assay: Inhibition of TAOK2 (unknown origin) at 1 uM by mobility shift microfluidics platform based assay relative to control
[17] = molecular target: Tyrosine-protein kinase TXK (Homo sapiens) (UniProt P42681); assay: Inhibition of TXK (unknown origin) at 1 uM by mobility shift microfluidics platform based assay relative to control
[18] = test system: Serine/threonine-protein kinase B-raf (Homo sapiens), P15056 [V600E]; assay: Ratio of IC50 for inhibition of BRAF V600E mutant (unknown origin) after 20 mins by immunoblotting assay to IC50 for inhibition of full length FLAG-tagged BRAF V600E mutant (unknown origin) expressed in HEK293 cells assessed as decrease in MEK phosphorylation by immunoblotting assay; format: cell-based
[19] = molecular target: Tyrosine-protein kinase JAK1 (Homo sapiens) (UniProt P23458); assay: Inhibition of JAK1 (unknown origin) at 1 uM by mobility shift microfluidics platform based assay relative to control
[20] = molecular target: Platelet-derived growth factor receptor alpha (Homo sapiens) (UniProt P16234); assay: Inhibition of PDGFR-alpha (unknown origin) at 1 uM by mobility shift microfluidics platform based assay relative to control
Homo sapiens = species on record: Homo sapiens; assay: Inhibition of CDK6/Cyclin D (unknown origin) at 1 uM by mobility shift microfluidics platform based assay relative to control
[21] = molecular target: Serine/threonine-protein kinase PAK 2 (Homo sapiens) (UniProt Q13177); assay: Inhibition of PAK2 (unknown origin) at 1 uM by mobility shift microfluidics platform based assay relative to control
[22] = molecular target: Tyrosine-protein kinase Srms (Homo sapiens) (UniProt Q9H3Y6); assay: Inhibition of SRMS (unknown origin) at 1 uM by mobility shift microfluidics platform based assay relative to control
[23] = molecular target: Aurora kinase B (Homo sapiens) (UniProt Q96GD4); assay: Inhibition of AURORA-B (unknown origin) at 1 uM by mobility shift microfluidics platform based assay relative to control
[24] = molecular target: Tyrosine-protein kinase HCK (Homo sapiens) (UniProt P08631); assay: Inhibition of HCK (unknown origin) at 1 uM by mobility shift microfluidics platform based assay relative to control
[25] = molecular target: Protein kinase C theta type (Homo sapiens) (UniProt Q04759); assay: Inhibition of PKC-theta (unknown origin) at 1 uM by mobility shift microfluidics platform based assay relative to control
[26] = molecular target: Tyrosine-protein kinase receptor TYRO3 (Homo sapiens) (UniProt Q06418); assay: Inhibition of TYRO3 (unknown origin) at 1 uM by mobility shift microfluidics platform based assay relative to control
[27] = molecular target: Sphingosine kinase 1 (Homo sapiens) (UniProt Q9NYA1); assay: Inhibition of SPHK1 (unknown origin) at 1 uM by mobility shift microfluidics platform based assay relative to control
[28] = molecular target: Tyrosine-protein kinase CSK (Homo sapiens) (UniProt P41240); assay: Inhibition of CSK (unknown origin) at 1 uM by mobility shift microfluidics platform based assay relative to control
[29] = Apparent permeability from apical to basolateral side in human Caco2 cells in absence of P-gp inhibitor by LC-MS/MS analysis; format: ADME, cell-based; conditions: Caco-2
Summary of the method: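 Caco-2 monolayer permeability, measured apical-to-basolateral and basolateral-to-apical. Compound concentrations were quantified by LC-MS/MS, and apparent permeability coefficients (Papp, cm/s) were calculated from them.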

[30] = molecular target: Insulin receptor (Homo sapiens) (UniProt P06213); assay: Inhibition of INSR (unknown origin) at 1 uM by mobility shift microfluidics platform based assay relative to control
[31] = molecular target: Receptor tyrosine-protein kinase erbB-4 (Homo sapiens) (UniProt Q15303); assay: Inhibition of ERB-B4 (unknown origin) at 1 uM by mobility shift microfluidics platform based assay relative to control
[32] = molecular target: Serine/threonine-protein kinase SIK2 (Homo sapiens) (UniProt Q9H0K1); assay: Inhibition of SNF1LK2 (unknown origin) at 1 uM by mobility shift microfluidics platform based assay relative to control

Serine/threonine-protein kinase TAO2 (Homo sapiens), sequence (Q9UL54 whole entry): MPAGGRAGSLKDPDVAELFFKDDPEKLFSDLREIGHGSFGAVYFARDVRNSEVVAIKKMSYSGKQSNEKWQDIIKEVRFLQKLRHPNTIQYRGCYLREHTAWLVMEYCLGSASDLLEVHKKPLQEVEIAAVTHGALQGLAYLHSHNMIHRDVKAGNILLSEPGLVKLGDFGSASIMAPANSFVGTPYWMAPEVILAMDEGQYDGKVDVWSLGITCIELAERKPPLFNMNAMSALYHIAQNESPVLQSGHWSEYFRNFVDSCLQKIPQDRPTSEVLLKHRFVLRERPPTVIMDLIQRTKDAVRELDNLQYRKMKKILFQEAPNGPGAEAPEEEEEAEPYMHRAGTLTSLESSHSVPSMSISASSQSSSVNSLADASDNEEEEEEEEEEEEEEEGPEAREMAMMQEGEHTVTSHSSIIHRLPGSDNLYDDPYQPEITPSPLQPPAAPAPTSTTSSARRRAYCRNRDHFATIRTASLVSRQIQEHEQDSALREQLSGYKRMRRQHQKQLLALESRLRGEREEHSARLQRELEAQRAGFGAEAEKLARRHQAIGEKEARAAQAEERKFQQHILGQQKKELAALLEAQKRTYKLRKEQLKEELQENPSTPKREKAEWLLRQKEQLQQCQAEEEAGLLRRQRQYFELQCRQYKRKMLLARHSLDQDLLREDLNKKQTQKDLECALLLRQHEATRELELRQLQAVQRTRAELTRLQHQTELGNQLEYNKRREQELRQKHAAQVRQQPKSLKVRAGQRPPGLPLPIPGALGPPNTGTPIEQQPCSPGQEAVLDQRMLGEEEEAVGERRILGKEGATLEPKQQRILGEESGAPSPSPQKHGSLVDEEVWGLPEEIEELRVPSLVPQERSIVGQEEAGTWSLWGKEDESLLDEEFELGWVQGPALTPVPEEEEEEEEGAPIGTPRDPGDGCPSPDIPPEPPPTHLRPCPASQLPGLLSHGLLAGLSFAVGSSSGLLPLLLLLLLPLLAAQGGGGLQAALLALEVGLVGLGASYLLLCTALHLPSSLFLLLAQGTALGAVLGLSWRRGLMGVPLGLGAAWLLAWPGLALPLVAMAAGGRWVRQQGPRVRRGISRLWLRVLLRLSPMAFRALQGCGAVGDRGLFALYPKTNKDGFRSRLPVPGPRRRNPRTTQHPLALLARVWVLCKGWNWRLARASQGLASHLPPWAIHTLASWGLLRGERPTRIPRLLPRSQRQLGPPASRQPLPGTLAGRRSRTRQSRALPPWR
Receptor tyrosine-protein kinase erbB-4 (Homo sapiens), sequence (Q15303 whole entry): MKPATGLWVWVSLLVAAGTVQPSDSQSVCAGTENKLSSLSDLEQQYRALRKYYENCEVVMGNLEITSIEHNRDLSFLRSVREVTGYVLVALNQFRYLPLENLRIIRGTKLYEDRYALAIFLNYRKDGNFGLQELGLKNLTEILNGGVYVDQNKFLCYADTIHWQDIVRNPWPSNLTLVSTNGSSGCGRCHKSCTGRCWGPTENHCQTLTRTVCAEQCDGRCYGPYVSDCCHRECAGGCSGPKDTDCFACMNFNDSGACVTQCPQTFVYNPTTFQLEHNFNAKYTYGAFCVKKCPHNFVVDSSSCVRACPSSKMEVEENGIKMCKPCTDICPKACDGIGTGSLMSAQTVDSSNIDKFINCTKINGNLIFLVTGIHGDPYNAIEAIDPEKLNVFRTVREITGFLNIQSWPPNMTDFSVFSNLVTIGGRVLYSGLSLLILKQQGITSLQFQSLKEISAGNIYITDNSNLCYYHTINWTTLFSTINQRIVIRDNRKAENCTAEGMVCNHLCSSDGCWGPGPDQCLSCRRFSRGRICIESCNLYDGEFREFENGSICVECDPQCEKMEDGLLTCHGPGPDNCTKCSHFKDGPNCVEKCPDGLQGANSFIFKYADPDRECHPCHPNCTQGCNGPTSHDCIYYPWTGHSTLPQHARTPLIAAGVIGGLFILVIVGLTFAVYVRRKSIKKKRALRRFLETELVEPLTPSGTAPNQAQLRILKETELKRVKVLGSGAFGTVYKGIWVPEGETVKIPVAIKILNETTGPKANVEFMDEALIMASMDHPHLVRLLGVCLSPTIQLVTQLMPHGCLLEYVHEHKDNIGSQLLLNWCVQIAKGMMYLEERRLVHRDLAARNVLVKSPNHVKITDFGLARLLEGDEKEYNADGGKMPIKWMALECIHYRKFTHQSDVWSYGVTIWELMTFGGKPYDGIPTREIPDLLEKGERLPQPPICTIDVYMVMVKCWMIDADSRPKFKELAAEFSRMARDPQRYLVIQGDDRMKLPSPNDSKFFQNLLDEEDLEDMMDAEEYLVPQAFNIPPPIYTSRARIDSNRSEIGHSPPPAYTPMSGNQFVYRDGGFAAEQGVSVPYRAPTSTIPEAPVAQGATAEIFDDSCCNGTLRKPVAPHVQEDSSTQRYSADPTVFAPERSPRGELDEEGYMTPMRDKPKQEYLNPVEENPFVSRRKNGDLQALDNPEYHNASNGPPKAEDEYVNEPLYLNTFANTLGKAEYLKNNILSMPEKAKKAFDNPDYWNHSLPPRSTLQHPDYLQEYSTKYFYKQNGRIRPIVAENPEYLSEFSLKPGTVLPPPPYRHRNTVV
Cyclin-dependent kinase 5/CDK5 activator 1 (Homo sapiens), sequence (Q00535 whole entry): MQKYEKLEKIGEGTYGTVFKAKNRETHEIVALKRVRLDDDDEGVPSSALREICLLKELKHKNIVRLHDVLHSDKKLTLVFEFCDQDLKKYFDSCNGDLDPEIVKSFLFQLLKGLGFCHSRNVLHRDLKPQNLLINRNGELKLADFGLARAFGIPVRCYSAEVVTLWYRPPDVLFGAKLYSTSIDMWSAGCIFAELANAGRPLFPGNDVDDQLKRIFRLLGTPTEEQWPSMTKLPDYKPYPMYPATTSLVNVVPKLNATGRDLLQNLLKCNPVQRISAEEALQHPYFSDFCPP
Cyclin-dependent kinase 5/CDK5 activator 1 (Homo sapiens), sequence (Q15078 99-307 partner limits assumed): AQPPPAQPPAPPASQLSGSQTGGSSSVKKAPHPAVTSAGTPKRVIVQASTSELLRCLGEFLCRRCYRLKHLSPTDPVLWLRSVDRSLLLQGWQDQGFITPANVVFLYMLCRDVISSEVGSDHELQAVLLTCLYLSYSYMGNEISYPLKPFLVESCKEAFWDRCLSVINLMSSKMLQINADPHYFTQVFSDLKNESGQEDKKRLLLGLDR
Platelet-derived growth factor receptor alpha (Homo sapiens), sequence (P16234 whole entry): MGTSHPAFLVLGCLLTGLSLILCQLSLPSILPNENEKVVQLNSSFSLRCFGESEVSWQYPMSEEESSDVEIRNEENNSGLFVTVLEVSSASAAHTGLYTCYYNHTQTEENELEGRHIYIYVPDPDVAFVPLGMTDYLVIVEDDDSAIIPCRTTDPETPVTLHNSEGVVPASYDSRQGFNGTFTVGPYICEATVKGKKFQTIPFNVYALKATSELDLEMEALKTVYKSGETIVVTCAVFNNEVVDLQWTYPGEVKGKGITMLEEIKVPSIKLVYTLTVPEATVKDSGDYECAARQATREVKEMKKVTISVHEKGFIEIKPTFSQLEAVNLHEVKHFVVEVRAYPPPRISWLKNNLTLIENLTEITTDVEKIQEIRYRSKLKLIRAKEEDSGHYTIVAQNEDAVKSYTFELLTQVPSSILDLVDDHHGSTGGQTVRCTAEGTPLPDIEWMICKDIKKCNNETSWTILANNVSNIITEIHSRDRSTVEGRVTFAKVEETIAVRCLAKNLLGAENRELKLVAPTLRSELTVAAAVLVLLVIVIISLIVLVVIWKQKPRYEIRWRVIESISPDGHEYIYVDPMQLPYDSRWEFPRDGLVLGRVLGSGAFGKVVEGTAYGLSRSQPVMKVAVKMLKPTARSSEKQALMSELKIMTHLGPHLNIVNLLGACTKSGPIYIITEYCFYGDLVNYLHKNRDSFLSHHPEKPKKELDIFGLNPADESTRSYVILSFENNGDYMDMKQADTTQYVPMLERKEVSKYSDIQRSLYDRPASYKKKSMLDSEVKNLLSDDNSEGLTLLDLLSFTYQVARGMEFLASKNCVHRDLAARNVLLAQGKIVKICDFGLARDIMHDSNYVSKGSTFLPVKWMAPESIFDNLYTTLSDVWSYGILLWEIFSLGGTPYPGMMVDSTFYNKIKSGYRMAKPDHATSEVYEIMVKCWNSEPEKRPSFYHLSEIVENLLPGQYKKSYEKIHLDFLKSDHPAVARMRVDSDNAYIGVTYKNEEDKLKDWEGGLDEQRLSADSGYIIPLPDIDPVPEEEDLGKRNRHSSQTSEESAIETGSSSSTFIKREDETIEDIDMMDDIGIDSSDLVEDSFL
Phosphorylase b kinase gamma catalytic chain, liver/testis isoform (Homo sapiens), sequence (P15735 whole entry, canonical isoform): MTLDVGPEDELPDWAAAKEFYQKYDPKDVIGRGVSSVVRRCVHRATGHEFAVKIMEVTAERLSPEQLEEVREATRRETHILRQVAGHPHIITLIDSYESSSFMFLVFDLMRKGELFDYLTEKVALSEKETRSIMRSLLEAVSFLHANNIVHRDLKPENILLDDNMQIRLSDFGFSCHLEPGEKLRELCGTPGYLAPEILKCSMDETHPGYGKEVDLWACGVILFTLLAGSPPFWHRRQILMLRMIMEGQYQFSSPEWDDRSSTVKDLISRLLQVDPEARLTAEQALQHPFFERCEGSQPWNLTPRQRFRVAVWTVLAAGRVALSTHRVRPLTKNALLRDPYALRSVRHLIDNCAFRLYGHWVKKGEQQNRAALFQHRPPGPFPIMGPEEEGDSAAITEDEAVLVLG
Tyrosine-protein kinase TXK (Homo sapiens), sequence (P42681 whole entry): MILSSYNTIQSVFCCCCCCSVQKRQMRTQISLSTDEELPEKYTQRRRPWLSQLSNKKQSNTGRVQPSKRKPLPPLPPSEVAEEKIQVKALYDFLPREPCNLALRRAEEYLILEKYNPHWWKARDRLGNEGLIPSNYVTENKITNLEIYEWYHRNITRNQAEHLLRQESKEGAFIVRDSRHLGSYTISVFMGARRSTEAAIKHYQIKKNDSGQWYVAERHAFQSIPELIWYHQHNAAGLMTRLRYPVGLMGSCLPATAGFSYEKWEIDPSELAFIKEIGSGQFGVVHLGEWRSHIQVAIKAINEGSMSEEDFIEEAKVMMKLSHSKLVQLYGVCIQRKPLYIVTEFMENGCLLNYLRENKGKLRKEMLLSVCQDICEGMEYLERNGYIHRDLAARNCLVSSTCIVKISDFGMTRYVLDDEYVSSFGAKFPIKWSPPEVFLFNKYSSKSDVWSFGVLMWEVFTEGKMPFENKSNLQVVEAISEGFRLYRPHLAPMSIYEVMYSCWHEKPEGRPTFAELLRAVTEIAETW

Row | inhibition [1] [%] | inhibition [2] [%] | inhibition [3] [%] | inhibition [4] [%] | inhibition [5] [%] | inhibition [6] [%] | inhibition [7] [%] | inhibition [8] [%] | inhibition [10] [%] | inhibition [11] [%] | inhibition [12] [%] | inhibition [13] [%] | inhibition [14] [%] | inhibition [15] [%] | inhibition [16] [%] | inhibition [17] [%] | Ratio IC50 [18] | inhibition [19] [%] | inhibition [20] [%] | Compound | inhibition [9] [%] | also measured
1 | 2 | -5 | -3 | -1 | -1 | 88 | 1 | 4 | 2 | 61 | 5 | 1 | 80 | 0 | 17 | 5 | 2 to 4 | -3 | 94 | CC(C)n1nc(C#Cc2cccc3cc(-c4cccc(C(F)(F)F)c4)ncc23)c2c(N)ncnc21 | 11 | inhibition (Homo sapiens): 0%; inhibition [21]: -2%; inhibition [22]: 20%; inhibition [23]: 27%; inhibition [24]: 81%; inhibition [25]: -2%; inhibition [26]: 2%; inhibition [27]: 4%; inhibition [28]: 31%; Papp A→B [29]: 0.8 ×10⁻⁶ cm/s; inhibition [30]: 5%; inhibition [31]: 4%; inhibition [32]: 10%
2 | 2 | -1 | 26 | 0 | 2 | 101 | 74 | -8 | 2 | 96 | 1 | 7 | 97 | 6 | 17 | 94 | 2 to 4 | 97 | 100 | CC(C)n1nc(C#Cc2cccc(NC(=O)c3cccc(C(F)(F)F)c3)c2)c2c(N)ncnc21 | 11 | inhibition (Homo sapiens): -1%; inhibition [21]: 1%; inhibition [22]: 55%; inhibition [23]: 82%; inhibition [24]: 107%; inhibition [25]: 0%; inhibition [26]: 67%; inhibition [27]: 2%; inhibition [28]: 93%; Papp A→B [29]: 0.5 ×10⁻⁶ cm/s; inhibition [30]: 12%; inhibition [31]: 88%; inhibition [32]: 7%
